Values after ≈ are worked out from the molar mass of the structure shown.
How the values were obtained:
[1] = Solubility after 30 mins by turbidimetric solubility assay; type: physicochemical
Outline: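 Serial dilutions from a 1 mM DMSO stock added to 100 mM PBS pH 7.4, giving 1% final DMSO and a final range of 1–500 […], three replicates per concentration. After 30 min, absorbance read at 500, 550, 600, 650 and 700 nm.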

[2] = biological target: T1, ATP-dependent translocase ABCB1 (Homo sapiens, UniProt P08183); assay: Inhibition of MDR1 (unknown origin) expressed in MDCK cells after 30 mins by Calcein-AM assay; type: cell-based
[3] = Partition coefficient, logK of the compound using methanol/pH 7.4 phosphate buffer by RP-chromatography; type: physicochemical
Outline: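 Isocratic RP-HPLC on a C18 column (300SB, 4.6 × 250 mm, 5 μm) at 1 mL/min with UV detection at 230 and 254 nm. Eluent methanol/PBS pH 7.4 70:30. Samples 0.1 mg/mL in 10% DMSO/90% methanol. Dead time taken from D2O. Log k′ = log[(tr − t0)/t0], using the mean of three injections.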

[4] = Lipophilicity, logD of the compound at pH 7.4; type: physicochemical; details: buffer
Outline: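 Octanol/PBS pH 7.4 partitioning, with chemiluminescent nitrogen detection as the read-out; carried out by an outside contractor.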

[5] = biological target: T1, ATP-dependent translocase ABCB1; assay: Inhibition of MDR1 (unknown origin) expressed in MDCK cells after 2 hrs by bioluminescent ATP assay; type: cell-based
Outline: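 MDCK-MDR1 cells seeded at 2 × 10⁴ cells/well and incubated overnight at 37 °C, 5% CO₂, then exposed to test compounds (1, 10, 50, 100 μM) in complete medium for 2 h. Cells lysed, luciferase/D-luciferin substrate added, dark-adapted 10 min, and luminescence read as a measure of cellular ATP. Untreated cells served as control.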

[6] = biological target: T1, ATP-dependent translocase ABCB1; assay: Inhibition of MDR1 in human MCF7/ADR cells assessed as potentiation of doxorubicin-induced antiproliferative activity at 1 to 25 uM after 72 hrs by MTT assay; type: cell-based; details: nci/adr-res
Outline: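 MCF7adr cells, grown in RPMI 1640 with 10% FBS, seeded at 25000/well. Next day, compound added at 1, 10 or 25 μM for 24 h. Medium then replaced and the same concentration given with doxorubicin 10 μM for 48 h. MTT 0.5 mg/mL for 3–4 h at 37 °C, formazan dissolved in DMSO/EtOH 1:1, absorbance read at 570 and 630 nm.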

[7] = Efflux ratio, ratio of permeability from basolateral to apical side over apical to basolateral side in human Caco2 cells by UV spectroscopy; type: ADME, cell-based; details: Caco-2
Outline: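 Caco-2 monolayers grown 21 days, then equilibrated twice in HBSS pH 7.4 at 37 °C for 30 min. Drug dissolved in HBSS was added to the apical or basolateral side, with an initial concentration of 1 × 10⁻⁴ M. Transport ran 120 min at 37 °C. Acceptor concentration was read by UV; Papp (nm/s) was computed from it. The ratio is B→A Papp over A→B Papp. Mean of three independent experiments, each in triplicate.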

T1 sequence (P08183 whole entry): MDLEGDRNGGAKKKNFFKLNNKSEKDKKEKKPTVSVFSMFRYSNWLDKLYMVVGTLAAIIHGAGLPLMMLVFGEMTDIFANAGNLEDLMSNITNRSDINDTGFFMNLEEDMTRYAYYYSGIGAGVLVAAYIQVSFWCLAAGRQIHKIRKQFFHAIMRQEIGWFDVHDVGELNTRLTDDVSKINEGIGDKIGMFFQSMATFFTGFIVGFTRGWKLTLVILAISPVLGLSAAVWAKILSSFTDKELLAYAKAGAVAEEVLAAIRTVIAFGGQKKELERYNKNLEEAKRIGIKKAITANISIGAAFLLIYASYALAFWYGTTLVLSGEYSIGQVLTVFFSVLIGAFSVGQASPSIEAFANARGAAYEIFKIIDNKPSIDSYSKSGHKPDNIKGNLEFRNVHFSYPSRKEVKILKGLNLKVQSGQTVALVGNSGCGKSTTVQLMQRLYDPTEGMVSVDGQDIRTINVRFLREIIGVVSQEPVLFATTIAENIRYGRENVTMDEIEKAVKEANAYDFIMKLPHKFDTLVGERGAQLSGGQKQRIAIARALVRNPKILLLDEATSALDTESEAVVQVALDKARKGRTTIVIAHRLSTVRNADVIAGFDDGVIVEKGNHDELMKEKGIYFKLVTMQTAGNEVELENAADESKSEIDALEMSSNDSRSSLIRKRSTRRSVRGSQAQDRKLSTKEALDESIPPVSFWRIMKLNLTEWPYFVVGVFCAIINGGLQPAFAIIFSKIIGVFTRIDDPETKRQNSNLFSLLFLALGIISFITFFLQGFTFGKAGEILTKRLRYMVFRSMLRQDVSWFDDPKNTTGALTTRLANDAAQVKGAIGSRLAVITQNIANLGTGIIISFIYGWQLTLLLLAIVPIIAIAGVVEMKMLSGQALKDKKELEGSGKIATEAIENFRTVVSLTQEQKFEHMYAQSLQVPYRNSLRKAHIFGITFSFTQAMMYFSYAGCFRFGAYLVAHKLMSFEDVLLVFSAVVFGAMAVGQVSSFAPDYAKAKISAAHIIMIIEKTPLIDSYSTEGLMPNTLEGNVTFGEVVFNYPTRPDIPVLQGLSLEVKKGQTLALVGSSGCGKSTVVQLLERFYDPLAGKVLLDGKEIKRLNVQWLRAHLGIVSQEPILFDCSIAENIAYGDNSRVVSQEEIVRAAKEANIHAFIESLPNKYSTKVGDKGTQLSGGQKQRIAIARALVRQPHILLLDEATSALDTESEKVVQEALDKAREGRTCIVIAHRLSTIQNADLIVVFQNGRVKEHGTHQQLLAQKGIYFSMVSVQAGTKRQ

Row | solubility kinetic at 0.5 h [1] | IC50 [2] | log K [3] | logD [4] | inhibition (INH) [5] | efflux ratio [7] | SMILES | Activity [6]
1 | 10 µg/mL (≈ 24.4 µM) |  |  |  |  |  | COc1cc(C(=O)Nc2ccc(-c3cccnc3)cc2[N+](=O)[O-])cc(OC)c1OC | 
2 |  | 1.02 µM |  |  |  |  | COc1cc2c(cc1OC)CN(CC/C=C1\CCCc3c(OC)cccc31)CC2 | 
3 |  | 1.3 µM | 0.32 | 3.59 |  |  | COc1cc(C(=O)Nc2ccc(-c3cc(F)cc(F)c3)cn2)cc(OC)c1OC | 
4 |  | 0.97 µM | 0.47 | 3.66 | Active | 10.7 | COc1cc(OC)c(C(=O)Nc2ccc(-c3cc(F)cc(F)c3)cn2)cc1OC | Active
5 |  | 8.21 µM | -0.44 | 2.39 |  |  | COc1cc(C(=O)Nc2ccc(-c3cccnc3)cn2)cc(OC)c1OC | 
6 |  | 0.54 µM | -0.12 | 3.03 |  |  | COc1cc(OC)c(C(=O)Nc2ccc(-c3cccnc3)cn2)cc1OC | 
7 | 25 µg/mL (≈ 65.4 µM) |  | -0.36 | 2.48 |  |  | COc1cc(C(=O)Nc2ccc(-c3cccnc3)cc2F)cc(OC)c1OC | 
8 | 30 µg/mL (≈ 78.5 µM) | 0.2 µM | 0.24 | 2.84 | Active | 14 | COc1cc(OC)c(C(=O)Nc2ccc(-c3cccnc3)cc2F)cc1OC | Active
9 | 45 µg/mL (≈ 118 µM) | 0.67 µM | 0.37 | 3.99 | Active | 6.7 | COc1ccc(C(=O)Nc2ccc(-c3cccnc3)cc2F)c(OC)c1OC | Active
10 | 60 µg/mL (≈ 157 µM) | 2.93 µM | -0.39 | 2.38 |  |  | COc1cc(OC)c(C(=O)Nc2ccc(-c3cccnc3)cc2F)c(OC)c1 | 
11 | 18 µg/mL (≈ 51.1 µM) | 8.92 µM | -0.45 | 2.23 |  |  | COc1ccc(C(=O)Nc2ccc(-c3cccnc3)cc2F)cc1OC | 
12 | 20 µg/mL (≈ 56.8 µM) | 3.3 µM | -0.18 | 2.81 |  |  | COc1cc(OC)cc(C(=O)Nc2ccc(-c3cccnc3)cc2F)c1 | 
13 | 22 µg/mL (≈ 68.3 µM) | 5.26 µM | -0.32 | 2.9 |  |  | COc1ccc(C(=O)Nc2ccc(-c3cccnc3)cc2F)cc1 | 
14 | 40 µg/mL (≈ 137 µM) | 9.2 µM | -0.38 | 2.83 |  |  | O=C(Nc1ccc(-c2cccnc2)cc1F)c1ccccc1 | 
15 | 300 µg/mL (≈ 1020 µM) | 60.1 µM | -0.68 | 1.97 |  |  | O=C(Nc1ccc(-c2cccnc2)cc1F)c1cccnc1 | 
16 |  | 3.2 µM | -0.31 | 2.75 |  |  | COc1cc(C(=O)Nc2ccc(-c3ccncc3)cc2F)cc(OC)c1OC | 
17 |  | 0.31 µM | 0.31 | 3.13 | Active | 8.1 | COc1cc(OC)c(C(=O)Nc2ccc(-c3ccncc3)cc2F)cc1OC | Active
18 |  | 1.23 µM | 0.67 | 3.64 |  |  | COc1ccc(-c2ccc(NC(=O)c3cc(OC)c(OC)cc3OC)c(F)c2)cc1 | 
19 |  | 67.5 µM | -0.88 | 1.7 |  |  | COc1ccc(S(=O)(=O)Nc2ccc(-c3cccnc3)cc2F)cc1OC | 
20 |  | 2.76 µM | -0.09 | 2.62 |  |  | COc1cc(C(=O)Nc2ccc(-c3cc(F)cc(F)c3)cc2N)cc(OC)c1OC | 
21 |  | 18.5 µM | -0.03 | 2.31 |  |  | COc1cc(C(=O)Nc2ccc(-c3cc(F)cc(F)c3)cc2NC(=O)[C@@H](C)NC(C)=O)cc(OC)c1OC | 
22 |  | 6.66 µM | -0.51 | 2.32 |  |  | COc1cc(C(=O)N(C)c2ccc(-c3cccnc3)cc2F)cc(OC)c1OC | 
23 |  | 21.6 µM | -0.59 | 1.75 |  |  | COc1cc(OC)c(C(=O)N(C)c2ccc(-c3cccnc3)cc2F)cc1OC | 

— ChEMBL document CHEMBL3351897, “Trimethoxybenzanilide-based P-glycoprotein modulators: an interesting case of lipophilicity tuning by intramolecular hydrogen bonding” (J Med Chem, 2014)
